Results pooled from the literature.
Protocols differ between the studies behind these lines.
KCNH2: Voltage-gated inwardly rectifying potassium channel KCNH2 (KCNH2, Homo sapiens, UniProt Q12809)

COc1ccc(F)cc1C(=O)NCc1ccc(-c2nn([C@@H](C)C(F)(F)F)c(N)c2C(N)=O)cc1 — Tmax (human, plasma; oral, 200 mg, single dose, fasted): 2.5 h
CC[C@H](C)CCCCC(=O)N[C@@H](CCN)C(=O)N[C@H](C(=O)N[C@@H](CCN)C(=O)N[C@H]1CCNC(=O)[C@H]([C@@H](C)O)NC(=O)[C@H](CCN)NC(=O)[C@H](CCN)NC(=O)[C@H](CC(C)C)NC(=O)[C@@H](CC(C)C)NC(=O)[C@H](CCN)NC1=O)[C@@H](C)O — MRT(0-inf) (male Sprague-Dawley rat, plasma; subcutaneous, 10 mg/kg): 4.88 h
N#C[C@@]1(n2ccc(N)nc2=O)O[C@H](CO)[C@@H](O)[C@H]1O — CC50 (Caco-2; cell growth or viability): > 100 µM
CC(C)CC(=O)OC[C@H]1O[C@@](C#N)(c2ccc3c(N)ncnn23)[C@H](O)[C@@H]1O — inhibition (KCNH2; ligand displacement; 20 µM): -3%
Cc1cccc(C)c1NC(=O)C1CCCCN1 (centres unmarked) — inhibition (KCNH2; ion current, inhibitor, patch clamp; 100 µM): 19.4%
Cc1[nH]c(C)c(S(=O)(=O)Nc2ccc(S(F)(F)(F)(F)F)cc2)c1C(=O)N1CCC(F)(F)C1 — IC50 (KCNH2; ion current, inhibitor, patch clamp): > 30 µM
CO[C@H]1/C=C/O[C@@]2(C)Oc3c(C)c(O)c4c(O)c(c(/C=N/N5CCN(C6CCCC6)CC5)c(O)c4c3C2=O)NC(=O)/C(C)=C\C=C\[C@H](C)[C@H](O)[C@@H](C)[C@@H](O)[C@@H](C)[C@H](OC(C)=O)[C@@H]1C — MRT (male Sprague-Dawley rat, plasma; intravenous, 10 mg/kg, single dose): 24.4 h
O=c1nc(NO)ccn1[C@@H]1O[C@H](CO)[C@@H](O)[C@H]1O — CC50 (Caco-2; cell growth or viability): > 100 µM
